Holding throughout (format): functional
What all share (conditions): read-out: DIZ

Assay [1] concerns Staphylococcus aureus. Put plainly: Antimicrobial activity against methicillin-resistant Staphylococcus aureus 143/93 at 2 mM after overnight incubation by agar diffusion method. Put shortly:
(§1)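 Agar well diffusion: 50 µl of a 2.0 mM solution in 1:9 DMSO:MeOH placed in 9 mm wells cut in nutrient agar or Mueller Hinton II agar; plates incubated 37 °C for 24 h, then inhibition zone diameter measured in mm. Zones scored as clear, partially clear, unclear (many colonies inside) or faint. Ciprofloxacin positive control at 5 µg/mL in water.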
On the technique in general: A growth-free zone around the sample is the usual read-out of agar diffusion tests.

In assay [2] the test system is Staphylococcus aureus. Put plainly: Antimicrobial activity against wild type Staphylococcus aureus SG 511 at 2 mM after overnight incubation by agar diffusion method. Put shortly: (§2)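 Agar diffusion: 9 mm wells cut in Standard I Nutrient Agar or Mueller Hinton II agar, each loaded with 50 µl of a 2.0 mM compound solution in 1:9 DMSO:MeOH. Ciprofloxacin was run as control at 5 µg/mL in H2O. Plates were incubated at 37 °C for 24 h, and the inhibition zone diameter was read in mm. Zones were flagged as partially clear, unclear with colonies, or faint.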

In the next assay the test system is Mycolicibacterium vaccae. Put plainly: Antimicrobial activity against Mycobacterium vaccae IMET 10670 at 2 mM after overnight incubation by agar diffusion method. Put shortly:
as §2

Assay [3] deals with Pseudomonas aeruginosa. Put plainly: Antimicrobial activity against Pseudomonas aeruginosa K799/61 mutant at 2 mM after overnight incubation by agar diffusion method. Put shortly: as §1
The subject of another assay is Bacillus subtilis. Put plainly: Antimicrobial activity against Bacillus subtilis ATCC 6633 at 2 mM after overnight incubation by agar diffusion method. Put shortly:
as §2

In assay [4] the test system is Enterococcus faecalis. Put plainly: Antimicrobial activity against vancomycin-resistant Enterococcus faecalis 1528 at 2 mM after overnight incubation by agar diffusion method. Put shortly: as §1
Another assay deals with Micrococcus luteus. Put plainly: Antimicrobial activity against Micrococcus luteus ATCC 10240 at 2 mM after overnight incubation by agar diffusion method. Put shortly: as §2
Another assay concerns Escherichia coli. Put plainly: Antimicrobial activity against Escherichia coli ATCC 25922 at 2 mM after overnight incubation by agar diffusion method. Put shortly:
as §2

Assay [5] relates to Pseudomonas aeruginosa. Put plainly: Antimicrobial activity against wild type Pseudomonas aeruginosa K799 at 2 mM after overnight incubation by agar diffusion method. Put shortly:
as §2

Assay [6] concerns Enterococcus faecalis. Put plainly: Antimicrobial activity against Enterococcus faecalis ATCC 49532 at 2 mM after overnight incubation by agar diffusion method. Put shortly: as §2

This note sets out measurements from ChEMBL document CHEMBL1158519, “Syntheses and antibacterial activity studies of new oxazolidinones from nitroso Diels-Alder chemistry” (2010).

For `O=C1O[C@@H](COC(=O)N2OC3C=CC2C3)CN1c1ccc(N2CCOCC2)c(F)c1` (some centres undefined), the zone of inhibition at 2000 µM in the assay with Staphylococcus aureus [1] was 25 mm; with Staphylococcus aureus [2], 15 mm; in the assay with Mycolicibacterium vaccae, 30 mm; in the assay on Pseudomonas aeruginosa [3], 0 mm; with Bacillus subtilis it was 17 mm; with Enterococcus faecalis [4], 19 mm.
`CC(=O)OC[C@H]1CN(c2ccc(N3CCOCC3)c(F)c2)C(=O)O1`: the zone of inhibition at 2000 µM is 38 mm in the assay with Micrococcus luteus; 26 mm with Staphylococcus aureus [2]; 43 mm in the assay with Mycolicibacterium vaccae; 0 mm in the assay on Escherichia coli; 17 mm in the assay on Pseudomonas aeruginosa [3]; 0 mm in the assay with Pseudomonas aeruginosa [5]. For the same compound, the zone of inhibition at 2000 µM in the assay on Bacillus subtilis amounted to 26.5 mm; in the assay with Enterococcus faecalis [6], 24 mm.
Take `O=C1O[C@@H](CO)CN1c1ccc(N2CCOCC2)c(F)c1`: the zone of inhibition at 2000 µM turned out to be 38 mm with Micrococcus luteus; 23 mm in the assay on Staphylococcus aureus [2]; 43 mm with Mycolicibacterium vaccae; 0 mm in the assay on Escherichia coli; 11 mm in the assay with Pseudomonas aeruginosa [3]; 0 mm with Pseudomonas aeruginosa [5]. Further, the zone of inhibition at 2000 µM in the assay on Bacillus subtilis was determined as 26 mm; with Enterococcus faecalis [6] it was 21 mm.
Turning to `O=C1O[C@@H](COC(=O)N2OC3C=CC2CC3)CN1c1ccc(N2CC[S+]([O-])CC2)c(F)c1` (some centres undefined), the zone of inhibition at 2000 µM stood at 15 mm with Micrococcus luteus; 15 mm in the assay with Staphylococcus aureus [2]; 18 mm in the assay with Mycolicibacterium vaccae; 0 mm in the assay on Escherichia coli; 10 mm in the assay on Pseudomonas aeruginosa [3]; 0 mm with Pseudomonas aeruginosa [5]. In addition, the zone of inhibition at 2000 µM with Bacillus subtilis and in the assay on Enterococcus faecalis [6] was 17 mm each time.
For `CC(C)(C)OC(=O)N1CCN(c2ccc(N3C[C@H](COC(=O)N[C@H]4C=C[C@@H](O)CC4)OC3=O)cc2F)CC1`, the zone of inhibition at 2000 µM is 0 mm in the assay on Micrococcus luteus; 0 mm in the assay with Staphylococcus aureus [2]; 0 mm with Mycolicibacterium vaccae; 0 mm with Escherichia coli; 12 mm in the assay with Pseudomonas aeruginosa [3]; 0 mm in the assay on Pseudomonas aeruginosa [5]. Also, the zone of inhibition at 2000 µM amounted to 0 mm in the assay on Bacillus subtilis and 12 mm in the assay with Enterococcus faecalis [6].
On to `O=C(N[C@H]1C=C[C@@H](O)CC1)OC[C@H]1CN(c2ccc(N3CCSCC3)c(F)c2)C(=O)O1`, for which the zone of inhibition at 2000 µM in the assay on Micrococcus luteus amounted to 14 mm; in the assay on Staphylococcus aureus [2], 0 mm; in the assay with Mycolicibacterium vaccae, 0 mm; in the assay on Escherichia coli, 0 mm; in the assay with Pseudomonas aeruginosa [3], 10 mm; in the assay on Pseudomonas aeruginosa [5] it was 0 mm. Further, the zone of inhibition at 2000 µM with Bacillus subtilis and in the assay on Enterococcus faecalis [6] was 12 mm each time.
Consider `CC(C)(C)OC(=O)N1CCN(c2ccc(N3C[C@H](COC(=O)N[C@H]4C=C[C@@H](O)C4)OC3=O)cc2F)CC1`, for which the zone of inhibition at 2000 µM in the assay with Micrococcus luteus amounted to 12 mm; with Staphylococcus aureus [2], 14 mm; in the assay on Mycolicibacterium vaccae it was 12 mm; in the assay with Escherichia coli, 0 mm; in the assay with Pseudomonas aeruginosa [3] it was 10 mm; in the assay with Pseudomonas aeruginosa [5], 0 mm. In addition, the zone of inhibition at 2000 µM is 13 mm with Bacillus subtilis and 12.5 mm with Enterococcus faecalis [6].
For `O=C(N[C@H]1C=C[C@@H](O)C1)OC[C@H]1CN(c2ccc(N3CCSCC3)c(F)c2)C(=O)O1`, the zone of inhibition at 2000 µM in the assay with Micrococcus luteus worked out at 15 mm; in the assay on Staphylococcus aureus [2], 12.5 mm; in the assay on Mycolicibacterium vaccae, 18 mm; with Escherichia coli, 0 mm; in the assay on Pseudomonas aeruginosa [3], 10 mm; in the assay with Pseudomonas aeruginosa [5], 0 mm. Also, the zone of inhibition at 2000 µM with Bacillus subtilis was found to be 14 mm; in the assay on Enterococcus faecalis [6], 12.5 mm.
As for `O=C1O[C@@H](COC(=O)N2OC3C=CC2C3)CN1c1ccc(N2CC[S+]([O-])CC2)c(F)c1` (some centres undefined), the zone of inhibition at 2000 µM in the assay with Micrococcus luteus came out at 22 mm; with Staphylococcus aureus [2] it was 18 mm; in the assay on Mycolicibacterium vaccae it was 35 mm; with Escherichia coli it was 0 mm; with Pseudomonas aeruginosa [3], 11 mm; in the assay with Pseudomonas aeruginosa [5] it was 0 mm. The zone of inhibition at 2000 µM in the assay with Bacillus subtilis came out at 21 mm; in the assay on Enterococcus faecalis [6], 19 mm.
On to `CC(C)(C)OC(=O)N1CCN(c2ccc(N3C[C@H](COC(=O)N4OC5C=CC4CC5)OC3=O)cc2F)CC1` (some centres undefined), for which the zone of inhibition at 2000 µM with Staphylococcus aureus [1] worked out at 14 mm; in the assay with Staphylococcus aureus [2] it was 16 mm; in the assay on Mycolicibacterium vaccae it was 13 mm; in the assay on Pseudomonas aeruginosa [3], 0 mm; with Bacillus subtilis it was 18 mm; with Enterococcus faecalis [4], 12 mm.
For the compound `O=C1O[C@@H](CO)CN1c1ccc(N2CCSCC2)c(F)c1`, the zone of inhibition at 2000 µM with Micrococcus luteus is 41 mm; with Staphylococcus aureus [2] it was 24 mm; in the assay with Mycolicibacterium vaccae it was 43 mm; with Escherichia coli, 0 mm; in the assay with Pseudomonas aeruginosa [3] it was 11 mm; with Pseudomonas aeruginosa [5], 0 mm. The zone of inhibition at 2000 µM stood at 26 mm in the assay on Bacillus subtilis and 21.5 mm in the assay with Enterococcus faecalis [6].
Take `O=C(N[C@H]1C=C[C@@H](O)CC1)OC[C@H]1CN(c2ccc(N3CCOCC3)c(F)c2)C(=O)O1`: the zone of inhibition at 2000 µM was 14 mm in the assay with Staphylococcus aureus [1]; 14 mm in the assay with Staphylococcus aureus [2]; 0 mm in the assay on Mycolicibacterium vaccae; 0 mm with Pseudomonas aeruginosa [3]; 13 mm in the assay on Bacillus subtilis; 12 mm in the assay with Enterococcus faecalis [4].
For the compound `CC(C)(C)OC(=O)N1CCN(c2ccc(N3C[C@H](CO)OC3=O)cc2F)CC1`, the zone of inhibition at 2000 µM is 34.5 mm in the assay with Micrococcus luteus; 24 mm in the assay on Staphylococcus aureus [2]; 0 mm in the assay with Escherichia coli; 10 mm with Pseudomonas aeruginosa [3]; 0 mm in the assay with Pseudomonas aeruginosa [5]; 23 mm in the assay with Bacillus subtilis. Moreover, in the assay on Enterococcus faecalis [6], the zone of inhibition at 2000 µM was determined as 21 mm.
`O=C(N[C@H]1C=C[C@@H](O)C1)OC[C@H]1CN(c2ccc(N3CCOCC3)c(F)c2)C(=O)O1`: the zone of inhibition at 2000 µM in the assay with Staphylococcus aureus [1] stood at 14 mm; in the assay on Staphylococcus aureus [2], 15 mm; in the assay on Mycolicibacterium vaccae, 18 mm; in the assay with Pseudomonas aeruginosa [3], 0 mm; with Bacillus subtilis, 14 mm; with Enterococcus faecalis [4] it was 12 mm.
As to `CC(C)(C)OC(=O)N1CCN(c2ccc(N3C[C@H](COC(=O)N4OC5C=CC4C5)OC3=O)cc2F)CC1` (some centres undefined), the zone of inhibition at 2000 µM with Staphylococcus aureus [1] amounted to 19 mm; with Micrococcus luteus it was 16 mm; with Staphylococcus aureus [2] it was 13 mm; with Mycolicibacterium vaccae, 19 mm; in the assay on Escherichia coli, 0 mm; with Pseudomonas aeruginosa [3] it was 0 mm. Besides, the zone of inhibition at 2000 µM in the assay on Pseudomonas aeruginosa [5] came to 14 mm; in the assay with Bacillus subtilis it was 12 mm; in the assay with Enterococcus faecalis [4], 16 mm; in the assay with Enterococcus faecalis [6] it was 19 mm.
For the compound `O=C1O[C@@H](COC(=O)N2OC3C=CC2CC3)CN1c1ccc(N2CCOCC2)c(F)c1` (some centres undefined), the zone of inhibition at 2000 µM in the assay with Staphylococcus aureus [1] came to 18 mm; in the assay with Staphylococcus aureus [2] it was 16 mm; in the assay with Mycolicibacterium vaccae, 15 mm; in the assay on Pseudomonas aeruginosa [3] it was 0 mm; in the assay with Bacillus subtilis it was 19 mm; in the assay on Enterococcus faecalis [4] it was 16 mm.
